Test results as given in ChEMBL document CHEMBL1139624, “Synthesis and evaluation of isatin derivatives as effective SARS coronavirus 3CL protease inhibitors” (Bioorg Med Chem Lett, 2005).

Key:
[1] = target: T1, Replicase polyprotein 1a (Severe acute respiratory syndrome-related coronavirus, UniProt P0C6U8); assay: In vitro inhibitory concentration against SARS coronavirus main protease (SARS CoV 3C-like protease)
[2] = target: Replicase polyprotein 1a (Severe acute respiratory syndrome-related coronavirus) (UniProt P0C6U8); assay: In vitro percent inhibition against SARS coronavirus main protease (SARS CoV 3C-like protease) at 20 uM
Procedure, shortened: (§1)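 FRET assay with 50 nM 3CLpro preincubated 10 min at room temperature with inhibitor at 20 μM in pH 7.5 Tris–HCl/NaCl/EDTA/DTT/β-ME buffer. Percent inhibition was taken from the initial velocity.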

[3] = target: Replicase polyprotein 1a (Severe acute respiratory syndrome-related coronavirus) (UniProt P0C6U8); assay: In vitro percent inhibition against SARS coronavirus main protease (SARS CoV 3C-like protease); conditions: concentration not given here; procedure, shortened: as §1
[4] = In vitro inhibitory concentration against Trypsin (serine protease)
Procedure, shortened: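 Trypsin counter-screen run with 9 nM enzyme and 200 μM substrate.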

[5] = In vitro inhibitory concentration against Papain (cysteine protease); parameters: species or system Carica papaya
[6] = target: T1, Replicase polyprotein 1a; assay: In vitro inhibitory concentration against SARS coronavirus main protease (SARS CoV 3C-like protease) at 20 uM; procedure, shortened: as §1
[7] = target: T1, Replicase polyprotein 1a; assay: In vitro inhibitory concentration SARS coronavirus main protease (SARS CoV 3C-like protease)

SMILES	IC50 [1]	inhibition [2]	further results
O=C1C(=O)N(Cc2ccc(C(=O)N3CCCCC3)s2)c2ccc(I)cc21	17.5 µM		
Nc1cccc2c1N(Cc1cc3ccccc3s1)C(=O)C2=O		31%	
O=C1C(=O)N(Cc2cc3ccccc3o2)c2ccc([N+](=O)[O-])cc21		24%	
O=C(NC1CCCCC1)c1ccc(CN2C(=O)C(=O)c3cc(I)ccc32)s1		36%	
O=C1C(=O)N(Cc2cc3ccccc3s2)c2c(Cl)ccc(Cl)c21		46%	
Nc1ccc2c(c1)C(=O)C(=O)N2CC(=O)c1cc2ccccc2s1		40%	
COc1ccc2c(c1)C(=O)C(=O)N2Cc1cc2ccccc2s1		27%	
O=C(Nc1ccc(F)cc1)c1ccc(CN2C(=O)C(=O)c3cc(I)ccc32)s1		46%	
Cc1cc2c(c([N+](=O)[O-])c1)N(Cc1cc3ccccc3s1)C(=O)C2=O		39%	
Cc1noc(C)c1CN1C(=O)C(=O)c2cc(C(N)=O)ccc21		25%	
O=C1C(=O)N(Cc2cc3ccccc3s2)c2cccc(Cl)c21	11.2 µM		
COc1ccc2c(c1)C(=O)C(=O)N2Cc1cc2ccccc2o1		13%	
CC(C)NC(=O)c1ccc(CN2C(=O)C(=O)c3cc(I)ccc32)s1		47%	
O=C1C(=O)N(Cc2cc3ccccc3o2)c2ccc(I)cc21			inhibition [3]: 13%
O=C1C(=O)N(Cc2cc3ccccc3s2)c2c1cccc2[N+](=O)[O-]	2 µM		
Cc1noc(C)c1CN1C(=O)C(=O)c2cc(C#N)ccc21	7.2 µM		
Cc1cc2c(c([N+](=O)[O-])c1)N(CC(=O)c1cc3ccccc3s1)C(=O)C2=O		40%	
O=C1C(=O)N(Cc2cc3ccccc3s2)c2ccccc21	13.1 µM		
O=C1C(=O)N(Cc2ccc(F)cc2Cl)c2ccc(I)cc21	9.4 µM		
O=C1C(=O)N(Cc2cc3ccccc3s2)c2ccc(I)cc21	0.95 µM		IC50 [4]: 243 µM; IC50 [5]: 87.2 µM
O=C1C(=O)N(Cc2cc3ccccc3s2)c2ccc(F)cc21	4.82 µM		
O=C(Nc1ccc(Cl)cc1)c1ccc(CN2C(=O)C(=O)c3cc(I)ccc32)s1	12.6 µM		
O=C1C(=O)N(CC2COc3ccccc3O2)c2ccc(I)cc21 (stereo not given)			IC50 [6]: 13.5 µM
O=C1C(=O)N(C/C=C/c2cc3ccccc3s2)c2ccc(I)cc21	23.5 µM		
O=C1C(=O)N(Cc2cc3ccccc3s2)c2c(Br)cccc21			IC50 [4]: 362 µM; IC50 [7]: 0.98 µM; IC50 [5]: 103 µM
O=C(Nc1ccc(F)cc1F)c1ccc(CN2C(=O)C(=O)c3cc(I)ccc32)s1		32%	
